In brackets after ≈: the same amount, converted by molar mass. Activity calls are given as the source filed them. The calls are words filed in the database; no cut-off is given here.
What was measured:
Assay type in all cases: functional
[1] = system: Mycobacterium tuberculosis; experiment: Antimycobacterial activity against isoniazid/rifampicin/kanamycin/streptomycin-resistant Mycobacterium tuberculosis by microplate Alamar Blue assay
How it was run: (§1)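 MIC against multidrug-resistant M. tuberculosis strains: HR, HRKS, HRKCpm, HRKSXMfxLev and HRS. Linezolid served as reference.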

[2] = system: Mycobacterium tuberculosis; experiment: Antimycobacterial activity against isoniazid/rifampicin/kanamycin/capreomycin-resistant Mycobacterium tuberculosis by microplate Alamar Blue assay; how it was run: as §1
[3] = system: Mycobacterium tuberculosis; experiment: Antimycobacterial activity against isoniazid/rifampicin/kanamycin/streptomycin/ofloxacin/moxifloxacin/levofloxacin-resistant Mycobacterium tuberculosis by microplate Alamar Blue assay; how it was run: as §1
[4] = system: Mycobacterium tuberculosis; experiment: Antimycobacterial activity against isoniazid/rifampicin/streptomycin-resistant Mycobacterium tuberculosis by microplate Alamar Blue assay; how it was run: as §1
[5] = system: Mycobacterium tuberculosis; experiment: Antimycobacterial activity against isoniazid/rifampicin-resistant Mycobacterium tuberculosis by microplate Alamar Blue assay; how it was run: as §1

Structure (SMILES) | MIC [1] | MIC [2] | MIC [3] | MIC [4] | MIC [5]
Cc1ccccc1/N=N/C(=N/NC(=O)c1cc(O)c(O)c(O)c1)c1ccccc1 | 16 µM (≈ 6.25 µg/mL) | inactive | inactive | 5.89 µM (≈ 2.3 µg/mL) | 5.89 µM (≈ 2.3 µg/mL)
O=C(N/N=C(/N=N/c1ccccc1[N+](=O)[O-])c1ccccc1)c1cc(O)c(O)c(O)c1 | inactive | inactive | inactive | 14.8 µM (≈ 6.25 µg/mL) | 5.46 µM (≈ 2.3 µg/mL)
O=C(N/N=C(/N=N/c1ccccc1)c1ccccc1)c1cc(O)c(O)c(O)c1 | inactive | inactive | inactive | inactive | inactive
COc1ccccc1/N=N/C(=N/NC(=O)c1cc(O)c(O)c(O)c1)c1ccccc1 | inactive | inactive | inactive | inactive | 23.9 µM (≈ 9.69 µg/mL)
O=C(N/N=C(/N=N/c1ccccc1Cl)c1ccccc1)c1cc(O)c(O)c(O)c1 | inactive | inactive | inactive | 2.95 µM (≈ 1.21 µg/mL) | 2.9 µM (≈ 1.19 µg/mL)
COc1ccc(/N=N/C(=N/NC(=O)c2cc(O)c(O)c(O)c2)c2ccccc2)cc1 | 2.92 µM (≈ 1.19 µg/mL) | 7.62 µM (≈ 3.1 µg/mL) | 10.6 µM (≈ 4.29 µg/mL) | 1.9 µM (≈ 0.772 µg/mL) | 1.9 µM (≈ 0.772 µg/mL)
CC(=O)NC[C@H]1CN(c2ccc(N3CCOCC3)c(F)c2)C(=O)O1 [LINEZOLID] | 2.78 µM (≈ 0.938 µg/mL) | 1.86 µM (≈ 0.627 µg/mL) | 1.86 µM (≈ 0.627 µg/mL) | 3.7 µM (≈ 1.25 µg/mL) | 3.7 µM (≈ 1.25 µg/mL)
O=C(N/N=C(/N=N/c1ccc(Cl)cc1Cl)c1ccccc1)c1cc(O)c(O)c(O)c1 | 5.16 µM (≈ 2.3 µg/mL) | 7.43 µM (≈ 3.31 µg/mL) | 11.4 µM (≈ 5.09 µg/mL) | 1.34 µM (≈ 0.597 µg/mL) | 0.33 µM (≈ 0.147 µg/mL)
O=C(N/N=C(/N=N/c1ccc([N+](=O)[O-])cc1)c1ccccc1)c1cc(O)c(O)c(O)c1 | 22.3 µM (≈ 9.4 µg/mL) | 14 µM (≈ 5.9 µg/mL) | inactive | 5.46 µM (≈ 2.3 µg/mL) | 2.85 µM (≈ 1.2 µg/mL)
O=C(N/N=C(/N=N/c1ccc(F)cc1)c1ccccc1)c1cc(O)c(O)c(O)c1 | 0.73 µM (≈ 0.288 µg/mL) | 1.92 µM (≈ 0.757 µg/mL) | inactive | 0.96 µM (≈ 0.379 µg/mL) | 0.49 µM (≈ 0.193 µg/mL)
